Source: publication PMC9290614 (The Journal of Dermatology, 2021)
Several values for one entry are separate records, joined by “and”; a condition that tells them apart may be missing. Equal values may be shown once. Read-outs that look alike come from different tables or passages of the source.

Experiments:
[1] = type: in vivo, human; conditions: for Cmin (predose trough): geometric mean (CV% geometric mean); for AUC / AUC(0-t) / Cmax / Vd/F / half-life / Tmax: human, plasma, oral; for Tmax: median (minimum, maximum)
[2] = predominantly Caucasian healthy subjects, mean [SD]; cited from earlier work
[3] = test system: subjects with moderate to severe psoriasis; conditions: cited from earlier work
[4] = test system: plasma IL-17A, IL-17F, and IL-22; conditions: 30 mg b.i.d., PSOR-009 (ESTEEM 2) and PSOR-011 PD subsets; cited from earlier work
CYP3A4 = conditions: multiple p.o. doses of rifampicin (strong CYP3A4 induction); cited from earlier work
Population PK = type: in vivo, human; conditions: for AUC: human, plasma, oral, Median week 16 apremilast exposure (AUCτ,ss) derived from the PPK model, all subjects
Procedure, shortened: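 Pooled plasma levels came from healthy or patient subjects: single oral 20–50 mg or multiple 30/50 mg b.i.d. in phase 1, plus phase 2b/3 psoriasis studies, including Japanese sparse/intensive samples at weeks 8–24. After below-LOQ exclusion, 5704 samples remained. Base model: CL/F, first-order Ka, absorption lag, Vc/F, mixed residual error. Tested covariates included age, sex, race, bodyweight and smoking.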

[5] = test system: subjects with moderate to severe psoriasis; experiment: Exposure-response; type: in vivo, human; conditions: for Predicted probability of achieving sPGA response (0 or 1) at week 16: non-Japanese, placebo 5.0%; for Predicted probability of achieving PASI-75 response at week 16: placebo 6.1%; for Predicted probability of achieving PASI-50 response at week 16: placebo 20.0%; for sPGA Probability: at race-specific median AUCτ,ss; for Predicted probability of sPGA response (0 or 1): typical model-derived exposure, Japanese subjects, placebo 14.1%
[6] = PSOR-008/ESTEEM 1, 30 mg b.i.d.
[7] = PSOR-011, Japanese subjects, 30 mg b.i.d.
[8] = 10 mg b.i.d., median exposure 1065.4 ng·h/mL
[9] = 20 mg b.i.d., median exposure 2030.6 ng·h/mL
[10] = 30 mg b.i.d., median exposure 3169.2 ng·h/mL

Cmin (predose trough) ([1]; Japanese subjects, 20 mg b.i.d., week 20, n = 21): 91 ng/mL and 90.8 (50.1) ng/mL
Cmin (predose trough) ([1]; Japanese subjects, 30 mg b.i.d., week 20, n = 20): 104 ng/mL and 104 (66.6) ng/mL
Increase of mean AUCτ and Cmax with increase in dose ([1]; Japanese subjects, dose from 20 to 30 mg b.i.d.): ~ 1.2 times
AUC ([1]; 20 mg): 1960 ng·h/mL
AUC(0-t) ([1]; 20 mg): 1600 ng·h/mL
Cmax ([1]; 20 mg): 304 ng/mL
Vd/F ([1]; 20 mg): 68 L
half-life ([1]; 20 mg): 4.31 h
Tmax ([1]; 20 mg, Japanese subjects, 20 mg b.i.d., week 20, n = 21): ~2 h
AUC ([1]; 30 mg): 2400 ng·h/mL
AUC(0-t) ([1]; 30 mg): 1970 ng·h/mL
Cmax ([1]; 30 mg): 374 ng/mL
Vd/F ([1]; 30 mg): 83.1 L
half-life ([1]; 30 mg): 4.06 h
Tmax ([1]; 30 mg, Japanese subjects, 30 mg b.i.d., week 20, n = 20): ~2 h
Clearance faster than in a typical 45-year-old (Population PK): 14%
Clearance slower than in a 45-year-old (Population PK; 80-year-old): 8%
Vc/F greater than in a typical 82-kg individual (Population PK; 102-kg individual): approximately 14%
CL/F, typical value (RSE %) (Population PK; final PPK model): 9.25 (3.4) L/h
Clearance faster in Japanese versus non-Japanese individuals (Population PK; final PPK model): approximately 17%
Ka, first-order rate of absorption, typical value (RSE %) (Population PK; final PPK model): 1.83 (11.7) h^−1
Lag time of absorption, typical value (RSE %) (Population PK; final PPK model): 0.290 (11.7) h
Reduction of CL/F in subjects with psoriasis compared with healthy subjects (Population PK; final PPK model): approximately 17%
Vc/F, typical value (RSE %) (Population PK; final PPK model): 115 (2.2) L
AUC (Population PK; 20 mg, 20 mg b.i.d.): 2030 ng·h/mL
AUC (Population PK; 30 mg, 30 mg b.i.d.): 3170 ng·h/mL
Compound: CCOc1cc([C@@H](CS(C)(=O)=O)N2C(=O)c3cccc(NC(C)=O)c3C2=O)ccc1OC [apremilast]
AUC0-∞ [2]: 3270 [1081] ng·h/mL
Cmax [2]: 298 [81.4] ng/mL
Rate of PASI-75 response at week 16 ([3]; PSOR-005, 30 mg b.i.d.): 40.9%
Rate of sPGA response (0 or 1) at week 16 ([3]; PSOR-005, 30 mg b.i.d.): 33.0%
Treatment effect (difference in proportions between apremilast 30 mg b.i.d. and placebo), PASI-75 ([3]; PSOR-005): 35.2%
Treatment effect (difference in proportions between apremilast 30 mg b.i.d. and placebo), sPGA response ([3]; PSOR-005): 21.1%
Rate of PASI-75 response at week 16 [3, 6]: 33.1%
Rate of sPGA response (0 or 1) at week 16 [3, 6]: 21.7%
Treatment effect (difference in proportions between apremilast 30 mg b.i.d. and placebo), PASI-75 ([3]; PSOR-008/ESTEEM 1): 27.8%
Treatment effect (difference in proportions between apremilast 30 mg b.i.d. and placebo), sPGA response ([3]; PSOR-008/ESTEEM 1): 17.8%
Rate of PASI-75 response at week 16 [3, 7]: 28.2%
Rate of sPGA response (0 or 1) at week 16 [3, 7]: 29.6%
Treatment effect (difference in proportions between apremilast 30 mg b.i.d. and placebo), PASI-75 ([3]; PSOR-011): 21.1%
Treatment effect (difference in proportions between apremilast 30 mg b.i.d. and placebo), sPGA response ([3]; PSOR-011): 20.8%
Effect on plasma IL-17A, IL-17F, and IL-22 [4]: significantly reduced
Decrease in apremilast exposure (CYP3A4): ~72%
Increase in apremilast clearance (CYP3A4): 3.6 times
Predicted probability of achieving sPGA response (0 or 1) at week 16 [5, 8]: 16.2%
Predicted probability of achieving PASI-75 response at week 16 [5, 8]: 19.0%
Predicted probability of achieving PASI-50 response at week 16 [5, 8]: 43.8%
sPGA Probability ([5]; 20 mg BID, Caucasian): 23.2%
sPGA Probability ([5]; 20 mg BID, Japanese): 32.9%
Predicted probability of achieving sPGA response (0 or 1) at week 16 [5, 9]: 22.7%
Predicted probability of achieving PASI-75 response at week 16 [5, 9]: 28.6%
Predicted probability of achieving PASI-50 response at week 16 [5, 9]: 55.3%
Predicted probability of sPGA response (0 or 1) ([5]; 20 mg b.i.d.): 33.8%
sPGA Probability ([5]; 30 mg BID, Caucasian): 27.5%
sPGA Probability ([5]; 30 mg BID, Japanese): 36.3%
Predicted probability of achieving sPGA response (0 or 1) at week 16 [5, 10]: 27.3%
Predicted probability of achieving PASI-75 response at week 16 [5, 10]: 36.5%
Predicted probability of achieving PASI-50 response at week 16 [5, 10]: 62.8%
Predicted probability of sPGA response (0 or 1) ([5]; 30 mg b.i.d.): 37.5%
